Source: PubChem (Johns Hopkins Ion Channel Center)
An excerpt weighted towards active compounds, which were near 2.9% of everything screened.
TRPC6 act – activators of mouse TRPC6 channel; B-score at 10 µM; 0.13% of 310,000 active; HEK293-TRPC6 membrane potential dye fluorescence; stronger effect = higher value; Q61143;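 active = B-score of the integrated fluorescence ratio above library mean plus 3 SD, and starting fluorescence ratio within library mean plus 5 SD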;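 note: higher score means more depolarization so channel activation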
TRPC4 inh – blocks the mouse TRPC4 cation channel. HEK293 TRPC4beta/mu-opioid, DAMGO-evoked Fluo4 calcium flux; stronger effect = lower value. B-score at 10 µM. 0.39% of 300,000 active. AID 2247;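 active = B-score over 3 SD under the library average, no early fluorescence shift, positive overall ratio signal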
Target sequence (Q9QUQ5 whole entry, looked up): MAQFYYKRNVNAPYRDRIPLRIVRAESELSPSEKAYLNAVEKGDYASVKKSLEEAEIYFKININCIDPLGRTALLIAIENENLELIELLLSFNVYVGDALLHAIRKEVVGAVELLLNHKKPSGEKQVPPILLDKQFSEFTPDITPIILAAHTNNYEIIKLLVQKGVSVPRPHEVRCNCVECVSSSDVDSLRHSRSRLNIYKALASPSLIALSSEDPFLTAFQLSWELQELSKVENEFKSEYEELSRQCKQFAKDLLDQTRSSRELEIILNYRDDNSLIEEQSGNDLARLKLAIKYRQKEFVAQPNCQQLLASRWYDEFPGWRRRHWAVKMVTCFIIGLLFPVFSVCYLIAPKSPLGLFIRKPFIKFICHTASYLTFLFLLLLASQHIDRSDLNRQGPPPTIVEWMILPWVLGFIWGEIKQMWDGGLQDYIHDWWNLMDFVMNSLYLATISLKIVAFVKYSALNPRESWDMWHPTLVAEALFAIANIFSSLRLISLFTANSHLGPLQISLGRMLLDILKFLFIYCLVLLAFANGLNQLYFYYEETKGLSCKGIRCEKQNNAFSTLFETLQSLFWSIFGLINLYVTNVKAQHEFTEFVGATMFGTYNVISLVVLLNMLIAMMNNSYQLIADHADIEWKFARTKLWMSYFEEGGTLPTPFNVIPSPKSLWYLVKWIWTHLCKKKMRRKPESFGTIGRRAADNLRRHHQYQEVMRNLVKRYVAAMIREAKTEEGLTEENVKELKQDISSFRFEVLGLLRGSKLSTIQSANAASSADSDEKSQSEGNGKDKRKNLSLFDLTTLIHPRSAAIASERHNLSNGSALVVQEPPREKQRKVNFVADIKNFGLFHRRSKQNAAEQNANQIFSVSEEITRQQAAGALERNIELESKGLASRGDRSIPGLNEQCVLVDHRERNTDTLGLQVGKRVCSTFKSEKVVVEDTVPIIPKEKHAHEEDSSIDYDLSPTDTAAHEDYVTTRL
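Assay system: HEK293 cells with stable TRPC4beta plus mu-opioid receptor expression. Dosing: single dose. Measured by: Fluo4 Ca2+ flux fluorescence. Also added: DAMGO in two steps, submaximal then maximal. Read-out: B score from integrated Fluo4 fluorescence ratio.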
TRPC4 act – activators of mouse TRPC4 channel | HEK293 TRPC4beta/mu-opioid, Fluo4 calcium fluorescence; stronger effect = higher value | 0.49% of 310,000 active | B-score at 10 µM | Q9QUQ5 | AID 2237;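 active = B-score above 5 SD of library B-scores, and initial fluorescence ratio not above library mean plus 5 SD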;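 note: positive B-score marks a calcium rise read as TRPC4 activation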
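Material: HEK293 stable line with TRPC4beta plus mu-opioid receptor; technique: Fluo4 calcium-sensitive dye fluorescence, kinetic, 1 Hz baseline; timing: Fluo4 dye loading 45 min at room temperature, 110 s recording; controls: assay buffer as low control, maximal DAMGO as high control; read-out: integrated baseline-normalised fluorescence ratio, converted to per-well B score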
Kir21 block – inhibitors of mouse Kir2.1 inward-rectifier potassium channel. HEK293-Kir2.1, FluxOR thallium flux fluorescence; stronger effect = lower value. B-score at 10 µM. 0.85% of 310,000 active. AID 1672. P35561;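 active = fluorescence ratio B-score at or below minus 3 SD of library scores, with starting-brightness B-score within 2 SD, cut at about -4.2 in these data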;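 note: channel flux triggered by added potassium and thallium sulfate stimulus; B-score of peak minus minimum fluorescence over baseline after thallium stimulus; more negative B-score means stronger Kir2.1 block with less thallium influx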
TRPC6 inhibitor – blocks the mouse TRPC6 cation channel; AID 2553; Q61143; B-score at 10 µM; HEK293-TRPC6, membrane potential dye, ACh-evoked depolarization; stronger effect = lower value; 1.1% of 310,000 active;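 active = B-score under library mean minus 3 SD, initial fluorescence not abnormally high, positive integrated signal ratio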;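 note: B-score derived from integrated fluorescence ratio over the kinetic read; more negative B-score means stronger inhibition of depolarization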
TRPC4 potent – allosterically enhances the mouse TRPC4 cation channel | B-score at 10 µM | Q9QUQ5 | 0.42% of 310,000 active | HEK293 TRPC4beta/mu-opioid, DAMGO EC20, Fluo-4 Ca2+ flux; stronger effect = higher value;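 active = B-score of calcium response area above 5 SD of library B-scores, with initial fluorescence ratio within 5 SD of library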;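 note: B-score of integrated fluorescence ratio over time as area under calcium response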
TRPC4 sel inh 2 – mouse TRPC4 off-target activity of TRPC6 inhibitors, second screen | inhibition, % at 10 µM | 42% of 920 active | shares compounds with TRPC6 inhibitor | HEK293 TRPC4/MOR, membrane potential dye fluorescence; channel activated by saturating DAMGO dose;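 active = compounds whose fluorescence signal differed from control wells by over 3 SD, either direction, in both duplicate plates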
TRPC4 spec – selectivity of TRPC6 inhibitors: effect on mouse TRPC4; 61% of 920 active; shares compounds with TRPC6 inhibitor; HEK293 TRPC4/mu-opioid, membrane potential fluorescence; activity change, negative = inhibition, % at 10 µM; AID 2777;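 active = rise or fall in signal beyond 3 SD of buffer-only wells in both replicate plates, either sign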;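 note: integrated kinetic ratio of fluorescence range over baseline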
HEK293 MPD ctr 2-1 – parental HEK293 nonspecific activity of TRPC6 inhibitors, second screen. shares compounds with TRPC6 inhibitor. parental HEK293 membrane potential dye fluorescence; maximal acetylcholine challenge after compound addition. signal change vs control, % at 10 µM. 31% of 920 active. AID 2779;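 active = membrane potential signal moving either way by over 3 SD of the maximum-effect control, in both duplicate plates, meaning non-specific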
HEK293 MPD ctr-1 – parental HEK293 nonspecific activity of TRPC6 inhibitors. shares compounds with TRPC6 inhibitor. parental HEK293 membrane potential dye fluorescence. membrane potential signal change, % at 10 µM. 60% of 920 active. AID 2780;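 active = membrane potential signal shifting up or down by more than 3 SD of buffer-only wells, on both duplicate plates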
HEK293 MPD ctr-2 – counter-screen for TRPC6 modulators: effect in parental HEK293 cells; shares compounds with TRPC6 inhibitor; membrane potential dye fluorescence; membrane potential signal change, % at 10 µM; 51% of 2,400 active; AID 488924;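 active = membrane potential signal moves up or down beyond 5 SD from buffer-only wells, on both duplicate plates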
HEK293 MPD ctr 2-2 – parental HEK293 nonspecific activity of TRPC6 modulators, second screen; AID 488926; inhibition, % at 10 µM; shares compounds with TRPC6 inhibitor; membrane potential dye fluorescence; after compound, maximal acetylcholine stimulation; 14% of 2,400 active;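 active = membrane potential signal drops by more than 5 SD from the mean control signal, in both duplicate plates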;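 note: plate controls were acetylcholine ECmax control wells for no effect and buffer only wells for full effect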
TRPC4/MOR mod – tests whether TRPC6 modulators also affect mouse TRPC4 | AID 488927 | 69% of 2,400 active | HEK293 TRPC4/mu-opioid, membrane potential fluorescence | shares compounds with TRPC6 inhibitor | percent change from control (negative = decrease, positive = increase), % at 10 µM;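 active = membrane potential signal moved up or down beyond 5 SD of buffer control wells, in both duplicate plates, actives on both sides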;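 note: plate controls were assay buffer wells for no effect and DAMGO maximal-effect wells for full effect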
TRPC4/MOR inh 2 – second check of whether TRPC6 modulators also affect mouse TRPC4. shares compounds with TRPC6 inhibitor. HEK293 TRPC4/mu-opioid, membrane potential dye fluorescence; stimulated with maximal-effect DAMGO. inhibition, % at 10 µM. 55% of 2,400 active;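 active = drop in membrane potential signal beyond 5 SD of the control wells in both duplicate plates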;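 note: TRPC4 counter screen for TRPC6 hits run under conditions tuned for TRPC6 not TRPC4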
TRPC6 block conf – mouse TRPC6 inhibitor confirmation | shares compounds with TRPC6 inhibitor | HEK293-TRPC6, membrane potential dye, ACh-evoked depolarization | inhibition, % at 10 µM | 43% of 3,300 active | AID 488960;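 active = fluorescence ratio falls more than 5 SD below the full-stimulation control mean, in both duplicate runs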;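 note: integrated fluorescence ratio of peak minus minimum over baseline after agonist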
TRPC6 act conf – mouse TRPC6 activator confirmation. shares compounds with TRPC6 inhibitor. HEK293-TRPC6 membrane potential dye fluorescence, FDSS. activation, % at 10 µM. 11% of 2,800 active;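 active = ratio signal rise beyond 5 SD above unstimulated control wells' mean, seen in both duplicate runs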;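 note: plate controls were buffer EC0 wells for no effect and acetylcholine ECmax response for full effect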
* marks the source's active call; other numbers are inactive results; i = inactive; . = no result given.

SMILES	TRPC6 act	TRPC4 inh	TRPC4 act	Kir21 block	TRPC6 inhibitor	TRPC4 potent	HEK293 MPD ctr-2	HEK293 MPD ctr 2-2	TRPC4/MOR mod	TRPC4/MOR inh 2	TRPC6 block conf	TRPC6 act conf	others
CCN1C(=O)/C(=C/N2CC(C)CC(C)C2)SC1=S (centres undefined)	i	i	i	2	i	i	.	.	.	.	.	.
CCN1CCN(c2nn3c(=O)c4ccccc4nc3c3ccccc23)CC1	i	i	i	0.21	-5.26*	i	i	i	i	52.0%*	41.5%*	i
CCCCn1c(-c2ccc([N+](=O)[O-])cc2)n[nH]c1=S	i	i	i	0.23	-14.8*	i	.	.	.	.	84.6%*	i	TRPC4 sel inh 2=i;TRPC4 spec=i;HEK293 MPD ctr 2-1=-17.5%*;HEK293 MPD ctr-1=i
COc1ccccc1CNC(=O)C1CCN(Cc2nc(-c3cccc(Cl)c3)oc2C)CC1	i	i	i	0.91	-9.48*	i	115.0%*	i	15.0%*	97.0%*	i	.
Oc1c(/C=N/c2ccccn2)sc2ccccc12	i	i	i	-0.04	-9.12*	i	170.0%*	i	29.5%*	i	i	.
Cc1cccc2sc(N(CCCN(C)C)C(=O)c3ccco3)nc12	i	i	i	-2.9	-6.78*	i	.	.	.	.	99.4%*	i	TRPC4 sel inh 2=24.0%*;TRPC4 spec=-19.4%*;HEK293 MPD ctr 2-1=9.0%*;HEK293 MPD ctr-1=i
O=C(Nc1ccccc1C(=O)NC(Cc1c[nH]c2ccccc12)C(=O)O)c1ccccc1 (centres undefined)	i	i	i	-1.1	i	i	.	.	.	.	.	.
CCOc1ccc(NC(=S)NC(=O)/C=C/c2ccc(Br)cc2)c([N+](=O)[O-])c1	i	i	i	1.57	i	i	.	.	.	.	.	.
Nc1nc(Nc2cccc(F)c2)nc2ccccc12	i	i	i	-0.99	-13*	i	.	.	.	.	90.2%*	i	TRPC4 sel inh 2=22.5%*;TRPC4 spec=-33.0%*;HEK293 MPD ctr 2-1=-37.0%*;HEK293 MPD ctr-1=-493.0%*
CCOC(=O)C1(CCCc2ccccc2)CCN(Cc2nccn2CC)CC1	i	i	i	-2.94	i	i	.	.	.	.	.	.
CC(=O)CCc1ccc(OCCCCN2CCC(Cc3ccccc3)CC2)cc1	i	i	i	-1.37	-8.39*	i	i	i	i	70.0%*	46.0%*	.
Cc1cccnc1NCC(O)COc1ccccc1 (centres undefined)	i	i	i	0.02	-6.48*	i	i	i	i	i	i	i
CC(C)OC(=O)c1cccnc1SCc1cc(=O)n2ccccc2n1	i	i	i	0.68	-6.05*	i	i	i	i	i	i	.
COc1ccccc1OCC(=O)NCCS(=O)(=O)N1CCN(c2ccccc2)CC1	i	i	i	-0.43	-7.5*	i	.	.	.	.	i	i	TRPC4 sel inh 2=i;TRPC4 spec=i;HEK293 MPD ctr 2-1=i;HEK293 MPD ctr-1=i
COC(=O)CC(N)c1ccc(OC)c2ccccc12 (centres undefined)	i	i	i	1.01	-5.26*	i	i	i	i	i	i	i
COc1ccc2[nH]c(=O)c(CN(C3CCCCC3)C(c3nnnn3Cc3ccco3)C(C)C)cc2c1 (centres undefined)	i	i	i	-2.95	i	i	.	.	.	.	.	.
CN(C)CCCN(C(=O)c1ccc2c(c1)OCCO2)c1nc2cc3c(cc2s1)OCO3	i	i	i	-3.74	-5.68*	i	i	i	-17.5%*	80.0%*	77.5%*	i
COc1ccc(CNc2nc3ccccc3n2CCN2CCCCC2)c(OC)c1	i	i	i	-3.73	-10.1*	i	.	.	.	.	i	i	TRPC4 sel inh 2=42.5%*;TRPC4 spec=9.3%*;HEK293 MPD ctr 2-1=252.0%*;HEK293 MPD ctr-1=7.9%*
COc1cnc(-c2ccccn2)nc1Oc1ccccc1	i	i	i	0.98	i	i	.	.	.	.	.	.
COc1ccccc1Nc1c2c(nc3ccccc13)CCC2	i	i	i	-0.76	i	i	.	.	.	.	.	.
c1ccc(Cn2c(-c3ccccc3)c[n+]3c2SCCC3)cc1	i	i	i	1.09	-9.92*	i	.	.	.	.	68.1%*	i	TRPC4 sel inh 2=i;TRPC4 spec=i;HEK293 MPD ctr 2-1=39.5%*;HEK293 MPD ctr-1=i
CCCCNC(=O)C1CCC(CNS(=O)(=O)c2ccc(C)cc2)CC1 (centres undefined)	i	i	i	-0.89	i	i	.	.	.	.	.	.
NC1=NC(=Nc2ccc(Br)cc2)c2ccccc21	i	i	i	2.48	-5.02*	i	i	i	-17.0%*	40.0%*	i	i
COc1cccc(C(C(=O)NC2CCCCC2)N(C(=O)CNC(=O)c2ccco2)c2cccnc2)c1 (centres undefined)	i	i	i	-0.42	i	i	.	.	.	.	.	.
Cc1cccc(OCC(=O)N2CCCc3ccccc32)c1	i	i	i	-0.61	i	i	.	.	.	.	.	.
